Measured values: PubChem BioAssay AID504338 (NMMLSC, 2011)
Unmarked numbers belong to inactive results. Active and inactive are the calls of the source.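 Rule for the calls: active = GFP response vs DMSO above 150% with enough events counted; inconclusive = fewer than 70 events counted for a yeast strain; inactive = the rest.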

Test: yeast TOR reporter LAP4-GFP retest – cell-based, third cherry pick, flow cytometry, confirmation (AID 504338);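 note: ratio to plate DMSO wells so 100% equals DMSO level rather than 0%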
Conditions: S. cerevisiae LAP4-GFP strain, 3 h, at 10 µM, active compounds read high
Procedure, shortened: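 material = yeast LAP4-GFP strain | medium = synthetic complete growth medium for yeast | doses = 10 µM, one concentration | schedule = compound exposure for 3 h at 30 °C | signal = flow cytometric GFP fluorescence | read-out basis = percent of mean DMSO-control median fluorescence | control set = rapamycin 400 ng/mL as positive control, DMSO wells as reference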
`COc1ccc(NC(=O)O/N=C2/CCCc3ccc(OC)cc32)cc1` showed a GFP response vs DMSO of 107%.
With `CC(C)Nc1ncnc2ccc(Br)cc12` the GFP response vs DMSO was 106%.
For `NC(=O)c1ccnc2c(O)cccc12`, the GFP response vs DMSO was 101%.
In the case of `COc1ccc(Nc2nc(NN)nc(C)c2[N+](=O)[O-])cc1`, the GFP response vs DMSO is reported as 100%.
`COCCNc1nc(N)c([N+](=O)[O-])c(Nc2ccc(F)cc2)n1` gave a GFP response vs DMSO of 106%.
For `Cc1cccc(Nc2cc(=O)[nH]c(=O)[nH]2)c1`, the GFP response vs DMSO was 106%.
In the case of `CC1=CN2C(=N)/C(=C/c3ccco3)C(=O)N=C2S1`, the GFP response vs DMSO is reported as 101%.
`O=c1cc(C(F)(F)F)[nH]c2c(OC(F)(F)F)cccc12` showed a GFP response vs DMSO of 98.6%.
`Cc1nc(Nc2ccc(Cl)cc2)c(C#N)c(=O)[nH]1` showed a GFP response vs DMSO of 107%.
Work on `COc1cc(=O)n(C)c2c(O)cccc12` yielded a GFP response vs DMSO of 101%.
`COc1ccc(N/C=C/C(=O)c2ccc(Cl)cc2)cc1` gave a GFP response vs DMSO of 110%.
For `C[n+]1cccc2cccc([O-])c21`, the GFP response vs DMSO was 107%.
`COc1cccc(N/C(C)=C/C(=O)c2ccc(Br)cc2)c1` gave a GFP response vs DMSO of 103%.
For `CCOC(=O)CS(=O)(=O)c1nc(-c2ccccc2)cc(C(F)(F)F)n1`, the GFP response vs DMSO was 182% (active).
Molecule `COc1cccc2c(=O)c(C(=O)O)c[nH]c12` has a GFP response vs DMSO of 110%.
`O=C(N/N=C/c1ccccc1O)c1cccc2ccccc12` showed a GFP response vs DMSO of 110%.
With `CNc1nc(C)c([N+](=O)[O-])c(Nc2ccc(OC)cc2)n1` the GFP response vs DMSO was 108%.
For `Oc1c(Br)cc(Br)c2cccnc12`, the GFP response vs DMSO was 257% (active).
In the case of `CSc1nc(S(C)(=O)=O)nc2[nH]c(=O)[nH]c12`, the GFP response vs DMSO is reported as 104%.
